We go through 26 compounds from ChEMBL document CHEMBL4616614, “Discovery of thieno[2,3-d]pyrimidin-4(3H)-one derivatives as a new class of ROCK inhibitors” (Bioorg Med Chem Lett, 2020).

For test [1], the target named is Rho-associated protein kinase 1 (Homo sapiens, UniProt Q13464). Put plainly: Inhibition of recombinant human ROCK1 (17 to 535 residues) using KEAKEKRQEQIAKRRRLSSLRASTSKSGGSQK as substrate incubated for 40 mins in presence of [gamma-33P]ATP by radiometric scintillation assay. Summed up:
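IC50 values determined through a commercial kinase profiling service, with ATP at 10 µM.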

Test [2] addresses Rho-associated protein kinase 2 (Homo sapiens, UniProt O75116). Put plainly: Inhibition of recombinant human ROCK2 (11 to 552 residues) using KEAKEKRQEQIAKRRRLSSLRASTSKSGGSQK as substrate incubated for 40 mins in presence of [gamma-33P]ATP by radiometric scintillation assay.

A value given as a limit tells only on which side of the number the result lay.

Chain of Rho-associated protein kinase 2 (O75116 whole entry, the tested form may be a part): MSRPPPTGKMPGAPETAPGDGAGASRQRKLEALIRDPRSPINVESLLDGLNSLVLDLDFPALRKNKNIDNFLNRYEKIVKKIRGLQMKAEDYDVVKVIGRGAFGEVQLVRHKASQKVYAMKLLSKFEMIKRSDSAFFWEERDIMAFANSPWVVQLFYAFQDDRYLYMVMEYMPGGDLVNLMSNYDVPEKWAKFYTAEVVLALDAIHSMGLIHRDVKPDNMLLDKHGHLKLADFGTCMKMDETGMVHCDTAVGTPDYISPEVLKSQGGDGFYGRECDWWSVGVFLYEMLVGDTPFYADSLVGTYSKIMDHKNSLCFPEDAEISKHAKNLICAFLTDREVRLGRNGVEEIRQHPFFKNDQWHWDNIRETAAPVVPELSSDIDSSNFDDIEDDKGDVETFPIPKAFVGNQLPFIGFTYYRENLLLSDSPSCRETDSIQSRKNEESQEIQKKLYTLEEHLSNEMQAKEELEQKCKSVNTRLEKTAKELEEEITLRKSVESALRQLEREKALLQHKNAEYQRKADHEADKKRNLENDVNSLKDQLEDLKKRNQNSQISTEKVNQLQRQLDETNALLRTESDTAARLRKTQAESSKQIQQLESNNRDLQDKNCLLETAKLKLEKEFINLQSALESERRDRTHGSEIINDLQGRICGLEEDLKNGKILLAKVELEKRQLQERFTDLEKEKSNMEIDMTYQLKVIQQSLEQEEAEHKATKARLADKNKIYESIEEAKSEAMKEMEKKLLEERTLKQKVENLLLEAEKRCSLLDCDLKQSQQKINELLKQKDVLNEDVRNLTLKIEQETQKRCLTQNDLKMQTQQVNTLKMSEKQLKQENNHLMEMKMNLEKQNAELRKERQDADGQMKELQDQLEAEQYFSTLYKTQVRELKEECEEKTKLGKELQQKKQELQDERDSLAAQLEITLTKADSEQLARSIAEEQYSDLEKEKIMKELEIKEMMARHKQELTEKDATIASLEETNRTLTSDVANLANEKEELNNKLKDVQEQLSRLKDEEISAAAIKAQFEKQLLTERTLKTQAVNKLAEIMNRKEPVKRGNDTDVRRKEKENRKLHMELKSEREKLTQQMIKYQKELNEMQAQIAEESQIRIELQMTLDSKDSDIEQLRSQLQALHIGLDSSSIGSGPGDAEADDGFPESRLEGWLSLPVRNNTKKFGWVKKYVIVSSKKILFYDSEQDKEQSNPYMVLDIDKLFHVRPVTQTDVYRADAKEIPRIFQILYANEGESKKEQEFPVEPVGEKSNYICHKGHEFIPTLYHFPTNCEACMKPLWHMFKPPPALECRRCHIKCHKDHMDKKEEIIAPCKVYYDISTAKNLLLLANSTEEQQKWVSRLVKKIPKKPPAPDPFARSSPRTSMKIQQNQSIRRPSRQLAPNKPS
Chain of Rho-associated protein kinase 1 (Q13464 whole entry, the tested form may be a part): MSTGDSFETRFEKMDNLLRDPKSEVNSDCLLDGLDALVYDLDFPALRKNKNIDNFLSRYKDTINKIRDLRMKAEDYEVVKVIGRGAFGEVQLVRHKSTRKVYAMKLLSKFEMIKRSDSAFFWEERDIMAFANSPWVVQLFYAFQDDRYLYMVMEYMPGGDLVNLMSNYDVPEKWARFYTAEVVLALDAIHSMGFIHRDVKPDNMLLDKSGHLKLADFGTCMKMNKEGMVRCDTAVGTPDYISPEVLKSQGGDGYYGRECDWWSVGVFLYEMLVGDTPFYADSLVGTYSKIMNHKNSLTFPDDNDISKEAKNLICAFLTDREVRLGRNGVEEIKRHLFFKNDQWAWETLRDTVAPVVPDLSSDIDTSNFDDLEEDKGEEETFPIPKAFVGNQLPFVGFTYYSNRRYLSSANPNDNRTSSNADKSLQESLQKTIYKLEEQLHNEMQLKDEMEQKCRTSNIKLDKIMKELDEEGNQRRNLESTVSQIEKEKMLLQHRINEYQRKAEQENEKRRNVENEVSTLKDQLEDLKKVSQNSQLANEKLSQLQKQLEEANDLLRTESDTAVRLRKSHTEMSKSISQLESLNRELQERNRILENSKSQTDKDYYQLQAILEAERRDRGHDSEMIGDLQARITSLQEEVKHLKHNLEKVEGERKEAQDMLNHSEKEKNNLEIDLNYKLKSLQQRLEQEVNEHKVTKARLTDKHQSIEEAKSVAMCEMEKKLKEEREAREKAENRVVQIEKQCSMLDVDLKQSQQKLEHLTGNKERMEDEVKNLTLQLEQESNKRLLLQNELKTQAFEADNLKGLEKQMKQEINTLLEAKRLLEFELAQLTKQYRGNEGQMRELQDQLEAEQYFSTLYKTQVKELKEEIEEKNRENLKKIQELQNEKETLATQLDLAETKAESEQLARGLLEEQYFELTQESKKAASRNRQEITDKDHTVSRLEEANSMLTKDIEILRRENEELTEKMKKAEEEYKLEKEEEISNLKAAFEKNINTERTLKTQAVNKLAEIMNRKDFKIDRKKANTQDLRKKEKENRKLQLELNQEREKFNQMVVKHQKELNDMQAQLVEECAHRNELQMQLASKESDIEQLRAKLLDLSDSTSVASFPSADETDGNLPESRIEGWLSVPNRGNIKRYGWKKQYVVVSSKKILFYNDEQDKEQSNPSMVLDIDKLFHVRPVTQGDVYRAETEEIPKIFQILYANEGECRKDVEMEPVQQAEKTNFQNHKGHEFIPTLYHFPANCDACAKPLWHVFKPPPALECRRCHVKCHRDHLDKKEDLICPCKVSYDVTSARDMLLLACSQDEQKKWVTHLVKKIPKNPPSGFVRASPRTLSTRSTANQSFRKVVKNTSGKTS

Consider `COc1cccc(Cn2cnc3sc(-c4cccnc4)cc3c2=O)c1`, for which the results for the 50% inhibitory concentration (IC50) in test [1] and in test [2] were over 10000 nM and 3480 nM, respectively.

For the compound `COc1cccc(Cn2cnc3sc(-c4ccc(N)nc4)cc3c2=O)c1`, the IC50 in test [1] and in test [2] was over 10000 nM each time.

Turning to `COc1cc(Cn2cnc3sc(-c4ccnc5[nH]ccc45)cc3c2=O)cc(OC)c1`, the IC50 came out at 74 nM in test [1] and 4 nM in test [2].

For the compound `COc1cccc(Cn2cnc3sc(-c4ccc(-c5ccncc5)cc4)cc3c2=O)c1`, the IC50 in test [1] and in test [2] was over 10000 nM throughout.

`COc1cccc(Cn2cnc3sc(-c4ccc5[nH]ncc5c4)cc3c2=O)c1`: the values for the IC50 in test [1] and in test [2] were 20 nM and 2 nM, respectively.

`COc1ccc(Cn2cnc3sc(-c4ccnc(N)c4)cc3c2=O)cc1OC`: the IC50 in test [1] was over 10000 nM; in test [2], 219 nM.

As to `COc1ccc(Cn2cnc3sc(-c4ccnc5[nH]ccc45)cc3c2=O)cc1`, the IC50 in test [1] is 13 nM; in test [2], 2 nM.

`COc1cccc(Cn2cnc3sc(-c4ccnc5[nH]ccc45)cc3c2=O)c1`: the IC50 is 4 nM in test [1] and 1 nM in test [2].

Turning to `COc1cccc(Cn2cnc3sc(-c4cccc5[nH]ccc45)cc3c2=O)c1`, the IC50 in test [1] is over 10000 nM; in test [2], 583 nM.

As to `Nc1cc(-c2cc3c(=O)n(Cc4cccc(C(F)(F)F)c4)cnc3s2)ccn1`, the IC50 in test [1] is 490 nM; in test [2], 25 nM.

With `COc1cccc(Cn2ccc3cc(-c4ccc5[nH]ncc5c4)ccc3c2=O)c1`, the figures for the IC50 in test [1] and in test [2] were 1880 nM and 107 nM, respectively.

Regarding `COc1cccc(Cn2cnc3cc(-c4ccc5[nH]ncc5c4)ccc3c2=O)c1`, the half-inhibitory concentration (IC50) in test [1] was 3110 nM; in test [2] it was 88 nM.

Consider `COc1cccc(Cn2cnc3sc(-c4ccncc4)cc3c2=O)c1`, for which the IC50 turned out to be 45 nM in test [1] and 6 nM in test [2].

As to `COc1cccc(Cn2cnc3sc(-c4ccnc(OC)c4)cc3c2=O)c1`, the values for the IC50 in test [1] and in test [2] were over 10000 nM and 6910 nM, respectively.

As for `COc1cccc(CN2CCc3cc(-c4ccc5[nH]ncc5c4)ccc3C2=O)c1`, the IC50 in test [1] was determined as 2060 nM; in test [2], 632 nM.

With `COc1cccc(Cn2cnc3sc(-c4ccnc(C)c4)cc3c2=O)c1`, the IC50 in test [1] turned out to be 2510 nM; in test [2], 42 nM.

As for `COc1ccc(Cn2cnc3sc(-c4ccnc(N)c4)cc3c2=O)cc1`, the IC50 in test [1] stood at 1440 nM; in test [2], 46 nM.

In the case of `O=c1c2cc(-c3ccnc4[nH]ccc34)sc2ncn1Cc1cccc(F)c1`, the IC50 in test [1] amounted to 13 nM; in test [2], 1 nM.

`COc1cccc(Cn2ncc3cc(-c4ccc5[nH]ncc5c4)ccc3c2=O)c1`: the IC50 in test [1] is over 10000 nM; in test [2] it was 398 nM.

Consider `COc1cccc(Cn2cnc3sc(-c4ccnc(Cl)c4)cc3c2=O)c1`, for which the IC50 was over 10000 nM in test [1] and 501 nM in test [2].

For the compound `COc1ccc(Cn2cnc3sc(-c4ccnc5[nH]ccc45)cc3c2=O)cc1OC`, the results for the IC50 in test [1] and in test [2] were 25 nM and 4 nM, respectively.

Regarding `O=c1c2cc(-c3ccnc4[nH]ccc34)sc2ncn1Cc1cccc(C(F)(F)F)c1`, the IC50 in test [1] came out at 110 nM; in test [2] it was 7 nM.

As to `COc1cccc(Cn2cnc3sc(-c4ccnc(N)c4)cc3c2=O)c1`, the IC50 in test [1] was determined as 18 nM; in test [2], 1 nM.

On to `Nc1cc(-c2cc3c(=O)n(Cc4cccc(F)c4)cnc3s2)ccn1`, for which the IC50 in test [1] was determined as 34 nM; in test [2] it was 5 nM.

Turning to `COc1cccc(Cn2cnc3sc(-c4ccnc(F)c4)cc3c2=O)c1`, the IC50 was determined as 1050 nM in test [1] and 83 nM in test [2].

Turning to `COc1cc(Cn2cnc3sc(-c4ccnc(N)c4)cc3c2=O)cc(OC)c1`, the figures for the IC50 in test [1] and in test [2] were over 10000 nM and 58 nM, respectively.

A word on the IC50: it is the concentration that gives 50% inhibition.
